Results published in PMC5521815 (ACS chemical biology, 2016).
“Also recorded” adds a separate entry of the source.

Assays:
E. coli [1] = assay: Radial diffusion assay in the presence of RBCs and/or serum; type: cell-based, Escherichia coli; conditions: RBCs up to 1x10^9 cells/ml, 30 min 37°C; result in words
Summary of the method: (§1)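 Log-phase (TSB) E. coli ATCC 25922 or S. aureus ATCC 25923, 8 × 10^6 CFU in 20 mL underlay agarose with 3 mm wells. Test peptide at 20 μM was preincubated 30 min at 37 °C with washed human O+ RBCs and/or filtered serum at 2–20% of whole blood (1 × 10^8–1 × 10^9 cells/mL). 10 μL per well, 3 h at 37 °C, overlay, overnight; inhibition zones imaged.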

human RBC = assay: Hemolysis of human RBCs; type: cell-based; conditions: result in words; for Selectivity (antimicrobial activity relative to host cell toxicity): represented by hemolysis at 100 μM peptide; for Hemolysis, propensity to lyse human RBCs: 1x10^8 human RBC/ml, 100 μM peptide, 37° C, 1 hour
[2] = system: Escherichia coli strain ATCC 25922; assay: Broth dilution MIC; type: cell-based; conditions: result in words; for Activity (MIC) in broth dilution against E. coli: absence of RBCs, 5x10^5 CFU/ml, overnight 37°C
[3] = system: Staphylococcus aureus strain ATCC 25923; assay: Broth dilution MIC; type: cell-based; conditions: absence of RBCs; 5x10^5 CFU/ml, overnight 37°C; result in words
E. coli [4] = assay: Number of bound peptides required to kill E. coli; type: cell-based, Escherichia coli; conditions: calculated from sterilization limit and binding curve
[5] = system: Escherichia coli strain ATCC 25922; conditions: result in words; cited from earlier work
[6] = system: Staphylococcus aureus strain ATCC 25923; conditions: result in words; cited from earlier work
S. aureus = assay: Radial diffusion assay in the presence of RBCs; type: cell-based, Staphylococcus aureus; conditions: RBCs up to 1x10^9 cells/ml, 30 min 37°C; result in words
Summary of the method: as §1

Pseudomonas aeruginosa = conditions: result in words; cited from earlier work

With `[H]/N=C(/N)N[C@H]1[C@H](O)[C@@H](O)[C@H](O[C@@H]2O[C@@H](C)[C@](O)(C=O)[C@H]2O[C@@H]2O[C@@H](CO)[C@H](O)[C@@H](O)[C@@H]2NC)[C@@H](N/C(N)=N\[H])[C@@H]1O` [streptomycin] the “Effect of preincubation with RBCs on radial diffusion activity” value (E. coli [1]) was “not affected significantly”.
With RRGWALRLVLAY-NH2 [ARVA-L] the “Selectivity (antimicrobial activity relative to host cell toxicity)” value (human RBC) was “fair selectivity” and the “Host cell effect on MIC without preincubation with host cells” value ([2]; compared with preincubation, organism not stated) was “much smaller”.
For GIGKFLHSAKKFGK-AFVGEIMNS [magainin II], the “Hemolysis, propensity to lyse human RBCs” value (human RBC) was “near zero propensity to lyse dilute human RBCs”, the “Selectivity (antimicrobial activity relative to host cell toxicity)” value (human RBC) was “highly selective” and the “Activity (MIC) in broth dilution against S. aureus” value [3] was “active only against E. coli”. The “Activity (MIC) in broth dilution against E. coli” value [2] was “active only against E. coli”.
With RRGWALRLVLAY-NH2 [ARVA] the “Bound peptides per bacterial cell required for sterilization (no surviving CFUs)” value (E. coli [4]) was > 1x10^8 peptides per bacterial cell.
For “LLGDFFRKSKEKIGKEFKRIVQRIKDFLRNLVPRTES [LL-37]”, the “Activity in sterilization assay against E. coli (known)” value [5] is listed as “poor against E. coli” and the “Activity in sterilization assay against S. aureus (known)” value [6] is listed as “undetectable against S. aureus”.
In the case of `CN[C@H](CC(C)C)C(=O)N[C@H]1C(=O)N[C@@H](CC(N)=O)C(=O)N[C@H]2C(=O)N[C@H]3C(=O)N[C@H](C(=O)N[C@H](C(=O)O)c4cc(O)cc(O)c4-c4cc3ccc4O)[C@H](O)c3ccc(c(Cl)c3)Oc3cc2cc(c3O[C@@H]2O[C@H](CO)[C@@H](O)[C@H](O)[C@H]2O[C@H]2C[C@](C)(N)[C@H](O)[C@H](C)O2)Oc2ccc(cc2Cl)[C@H]1O` [vancomycin], the “Effect of preincubation with RBCs on radial diffusion activity” value (S. aureus) is reported as “not affected significantly”.
For “KWKLFKKIEKVGQN-IRDGIIKAGPAVAVVGQATQIAK [cecropin A]”, the “Hemolysis, propensity to lyse human RBCs” value (human RBC) was “near zero propensity to lyse dilute human RBCs”, the “Selectivity (antimicrobial activity relative to host cell toxicity)” value (human RBC) was “highly selective; also recorded: most selective in our set” and the “Activity (MIC) in broth dilution against S. aureus” value [3] was “not against S. aureus”. The “Activity (MIC) in broth dilution against E. coli” value [2] was “highly active”.
For GIGKFLKKAKK-FGKAFVKILKK-NH2 [MSI-78], the “Selectivity (antimicrobial activity relative to host cell toxicity)” value (human RBC) was “moderately high selectivity”.
For RRWVRRVRRWVRRVVR-VVRRWVRR [WLBU2], the “Activity in whole blood against Pseudomonas aeruginosa” value (Pseudomonas aeruginosa) is given as “retained activity in whole blood”.
In the case of ILPWKWPWWPWRR-NH2 [indolicidin], the “Selectivity (antimicrobial activity relative to host cell toxicity)” value (human RBC) is reported as “poor selectivity; also recorded: very poor selectivity”.
For melittin, the “Hemolysis, propensity to lyse human RBCs” value (human RBC) was “highly hemolytic”, the “Selectivity (antimicrobial activity relative to host cell toxicity)” value (human RBC) was “completely non-selective; also recorded: least selective peptide by far” and the “Selectivity (antimicrobial activity relative to host cell toxicity)” value (human RBC; listed as Melittin) was “entirely non-selective”.
